Results gathered from unrelated publications.
Lines come from different studies, so protocols differ.
EDNRA: Endothelin-1 receptor (EDNRA, Homo sapiens, UniProt P25101)
PDE5A: cGMP-specific 3',5'-cyclic phosphodiesterase (PDE5A, Homo sapiens, UniProt O76074)
PROC: Vitamin K-dependent protein C (PROC, Homo sapiens, UniProt P04070)

`CC(C)Cn1cnc2c(N)nc3ccccc3c21` has an inhibition of 8% (EDNRA; ligand displacement, radioligand; 10 µM).
For `C#Cc1n[nH]c2c(-c3cn(C(C)c4ccccn4)c(=O)[nH]c3=O)cc(F)cc12` (centres unmarked), the inhibition was 0.9% (Cytoplasmic tyrosine-protein kinase BMX (BMX, Homo sapiens, UniProt P51813); enzyme activity, inhibitor; 1 µM).
`Clc1ccc2c(C3CCN(CCc4c[nH]c5ccccc45)CC3)c[nH]c2c1` has an inhibition of -12% (EDNRA; ligand displacement, radioligand; 10 µM).
The inhibition of `CC(C)N1CCC[C@H]1CNC(=O)c1cn(C2CCCC2)c(=O)c2c1c1ccccc1n2C` is reported as 47% (Sigma non-opioid intracellular receptor 1 (SIGMAR1, Homo sapiens, UniProt Q99720); ligand displacement, radioligand; 10 µM).
The inhibition of `O[C@H]1[C@H](n2cnc3c(NC(C4CCCCC4)C4CCCCC4)nc(Cl)nc32)[C@H]2C[C@@]2(CCl)[C@H]1O` is reported as 21% (5-hydroxytryptamine receptor 2A (HTR2A, Homo sapiens, UniProt P28223); ligand displacement, radioligand; 10 µM).
For `CC(C)=CCCC1(C)C=Cc2c(O)c3c(c(CC=C(C)C)c2O1)OC12C(=CC4CC1C(C)(C)OC2(C/C=C(/C)C(=O)O)C4O)C3=O` (centres unmarked), the inhibition was -4% (Histone-lysine N-methyltransferase EHMT1 (EHMT1, Homo sapiens, UniProt Q9H9B1); cell-free assay; 10 µM).
`Cc1ncc(C)n2nc(/C=C/c3nc(N4CCCC4)cc(N4CCOCC4)n3)nc12` gave an inhibition of 38% (PDE5A; enzyme activity, inhibitor; 10 µM).
The inhibition of `CC(C)[C@H](NC(=O)OCc1ccccc1)C(=O)N[C@@H](CCCN=C(N)N)C(=O)N1CCC[C@H]1C(=O)N[C@@H](CCCN=C(N)N)C(=O)CF` is reported as 97% (Mucosa-associated lymphoid tissue lymphoma translocation protein 1 (MALT1, Homo sapiens, UniProt Q9UDY8); enzyme activity, inhibitor; 0.1 µM).
For `C[C@H]1N=C(c2ccccc2F)c2cc(Br)ccc2-n2cnc(C(=O)O)c21`, the inhibition was 52.3% (Kappa-type opioid receptor (OPRK1, Homo sapiens, UniProt P41145); ligand displacement, radioligand; 10 µM).
The inhibition of `CN(CCN1CCC(OC(=O)Nc2ccccc2-c2ccccc2)CC1)C(=O)c1ccc(CN2CCC(C(N)=O)CC2)cc1` is reported as -2% (Corticotropin-releasing factor receptor 1 (Rattus norvegicus, UniProt P35353); ligand displacement, radioligand; 1 µM).
`Cn1cc(-c2cccc(N3CCc4c(sc5c4CC(C)(C)C5)C3=O)c2CO)cc(Nc2ccncn2)c1=O` has an inhibition of 5% (Sphingosine kinase 1 (SPHK1, Homo sapiens, UniProt Q9NYA1); enzyme activity, inhibitor; 1 µM).
`CN(C)C(=O)COC(=O)Cc1ccc(OC(=O)c2ccc(NC(=N)N)cc2)cc1` has an inhibition of 77% (PROC; enzyme activity, inhibitor; 10 µM).
`Cn1cc(-c2cc(F)cc(N3CCn4c(cc5c4CCCC5)C3=O)c2CO)cc(Nc2ccc(N3CCN(C4COC4)CC3)cn2)c1=O` has an inhibition of 10% (Phosphatidylinositol 4-phosphate 3-kinase C2 domain-containing subunit beta (PIK3C2B, Homo sapiens, UniProt O00750); enzyme activity, inhibitor; 0.1 µM).
`C[C@H](C(=O)N[C@H]1COc2ccccc2[C@@H]1S(C)(=O)=O)c1ccc(F)cc1` gave an inhibition of -5% (PDE5A; enzyme activity, inhibitor; 10 µM).
The inhibition of `N=C(N)c1ccc2cc(OC(=O)c3ccc(N=C(N)N)cc3)ccc2c1` is reported as 4% (Caspase-6 (CASP6, Homo sapiens, UniProt P55212); enzyme activity, inhibitor; 10 µM).
The inhibition of `CCN(CC)CCCC[C@H](NC(=O)[C@H](CC(C)C)NC(=O)[C@H](C)NC(=O)[C@H](Cc1ccccc1)NC(=O)c1ccc(C(C)(C)C)cc1)C(=O)N[C@@H](CO)C(=O)OC` is reported as -2% (Adenosine receptor A2a (ADORA2A, Homo sapiens, UniProt P29274); ligand displacement, radioligand; 10 µM).
`CCOC(=O)c1ccc(OC(=O)CCCCCNC(=N)N)cc1` has an inhibition of 99% (PROC; enzyme activity, inhibitor; 10 µM).
`COCc1c(-c2cc3cc(C)cc(OC)c3s2)c2c(N)ncnn2c1CN1CCNC(=O)C1` gave an inhibition of 8% (PDE5A; enzyme activity, inhibitor; 10 µM).
For `[H]/N=C(/N)c1ccc(NCc2nc3cc(C(=O)N(CCC(=O)O)c4ccccn4)ccc3n2C)cc1`, the inhibition was 95% (PROC; enzyme activity, inhibitor; 20 µM).
`O=C(Nc1cccnn1)N1CCN([C@@H]2CCOc3cc(C(F)(F)F)ccc32)CC1` has an inhibition of 4% (Histamine H4 receptor (HRH4, Homo sapiens, UniProt Q9H3N8); cell-free assay; 20 µM).
